For ten compounds, IC50, inhibition and Activity results are on record in ChEMBL document CHEMBL3414494 (Eur J Med Chem, 2015).

Experiment [1] in a line: Cytotoxicity against human Hep3B cells assessed as growth inhibition after 72 hrs by MTT assay. The format is functional, cell-based, Hep 3B2. Put shortly:
(§1)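 Cells were seeded at 2000–3000 per well and pre-incubated 24 h at 37 °C, 5% CO2. A concentration range of compound was then added for 72 h. MTT (5 mg/mL) was added for 3 h, the medium removed, and formazan dissolved in DMSO. Absorbance was read at 550 nm as the viable-cell measure.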
For orientation: Tetrazolium assays rely on reduction of a dye to a coloured formazan, in cell work by metabolically active cells.

The nature of experiment [2]: Cytotoxicity against human PANC1 cells assessed as growth inhibition after 72 hrs by MTT assay. The format is functional, cell-based. Conditions: PANC-1, 72 h. Put shortly:
as §1

A further experiment deals with HepG2. Nature of the experiment: Cytotoxicity against human HepG2 cells assessed as growth inhibition after 72 hrs by MTT assay. Type of experiment: functional, cell-based. The conditions noted are these: HepG2, 72 h. Put shortly: as §1
A short description of experiment [3]: Cytotoxicity against human SNU5 cells assessed as growth inhibition after 72 hrs by MTT assay. The format is functional, cell-based. The conditions noted are these: SNU-5, 72 h. Put shortly:
as §1

The test system of the next experiment is SW-620. Kind of experiment: Cytotoxicity against human SW620 cells assessed as growth inhibition after 72 hrs by MTT assay. The format is functional, cell-based. The conditions noted are these: SW-620, 72 h. Put shortly: as §1
For the next experiment, the target named is Tubulin (Homo sapiens) (UniProt P68371+Q9H4B7+P0DPH7+P68366+Q13509+Q71U36+P04350+Q3ZCM7+P07437+P68363+Q9BQE3+Q6PEY2+Q13885+Q9BVA1+Q9BUF5). Nature of the experiment: Inhibition of tubulin (unknown origin) polymerization at 10 uM. Type of experiment: protein-complex assay.
The target in another experiment is Histone deacetylase 3 (Homo sapiens, UniProt O15379). Nature of the experiment: Inhibition of recombinant human HDAC3 expressed in baculovirus infected insect High5 cells using Ac-Lys-Tyr-Lys (epsilon-acetyl)-AMC as substrate after 3 hrs by fluorescence assay.
Chain of Histone deacetylase 3 (O15379 whole entry): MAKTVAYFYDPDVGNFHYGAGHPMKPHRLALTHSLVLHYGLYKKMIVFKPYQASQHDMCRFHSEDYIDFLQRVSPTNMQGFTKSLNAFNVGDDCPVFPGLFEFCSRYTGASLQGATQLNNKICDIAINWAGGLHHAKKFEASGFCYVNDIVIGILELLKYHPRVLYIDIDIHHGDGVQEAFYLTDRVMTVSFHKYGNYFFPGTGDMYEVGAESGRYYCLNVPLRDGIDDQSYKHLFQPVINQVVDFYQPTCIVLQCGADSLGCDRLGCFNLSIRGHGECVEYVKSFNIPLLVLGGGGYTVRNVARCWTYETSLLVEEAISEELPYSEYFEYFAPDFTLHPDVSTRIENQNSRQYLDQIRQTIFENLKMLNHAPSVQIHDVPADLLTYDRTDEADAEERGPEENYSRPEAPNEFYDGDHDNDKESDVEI
For another experiment, the target named is Histone deacetylase 1 (Homo sapiens, UniProt Q13547). Nature of the experiment: Inhibition of recombinant human HDAC1 expressed in baculovirus infected insect High5 cells using Ac-Lys-Tyr-Lys (epsilon-acetyl)-AMC as substrate after 24 hrs by fluorescence assay.
Chain of Histone deacetylase 1 (Q13547 whole entry): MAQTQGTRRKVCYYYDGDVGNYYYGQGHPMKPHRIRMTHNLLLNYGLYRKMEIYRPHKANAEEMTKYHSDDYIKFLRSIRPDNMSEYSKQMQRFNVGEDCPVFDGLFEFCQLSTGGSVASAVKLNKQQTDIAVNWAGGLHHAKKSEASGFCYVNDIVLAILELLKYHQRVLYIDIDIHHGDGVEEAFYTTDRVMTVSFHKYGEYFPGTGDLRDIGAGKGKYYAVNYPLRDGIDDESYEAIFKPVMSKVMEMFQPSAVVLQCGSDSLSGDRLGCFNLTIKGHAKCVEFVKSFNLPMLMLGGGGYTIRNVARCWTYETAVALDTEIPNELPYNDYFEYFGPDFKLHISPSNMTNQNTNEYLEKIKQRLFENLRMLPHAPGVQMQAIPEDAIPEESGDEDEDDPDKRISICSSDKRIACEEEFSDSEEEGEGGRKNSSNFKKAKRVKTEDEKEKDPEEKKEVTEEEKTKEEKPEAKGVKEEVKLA
A short description of experiment [4]: Cytotoxicity against human SNU16 cells assessed as growth inhibition after 72 hrs by MTT assay. Type of experiment: functional, cell-based. Conditions: SNU-16, 72 h. Put shortly:
as §1

For another experiment, the target named is Histone deacetylase 2 (Homo sapiens, UniProt Q92769). Nature of the experiment: Inhibition of recombinant human HDAC2 expressed in baculovirus infected insect High5 cells using Ac-Lys-Tyr-Lys (epsilon-acetyl)-AMC as substrate after 24 hrs by fluorescence assay.
Chain of Histone deacetylase 2 (Q92769 whole entry): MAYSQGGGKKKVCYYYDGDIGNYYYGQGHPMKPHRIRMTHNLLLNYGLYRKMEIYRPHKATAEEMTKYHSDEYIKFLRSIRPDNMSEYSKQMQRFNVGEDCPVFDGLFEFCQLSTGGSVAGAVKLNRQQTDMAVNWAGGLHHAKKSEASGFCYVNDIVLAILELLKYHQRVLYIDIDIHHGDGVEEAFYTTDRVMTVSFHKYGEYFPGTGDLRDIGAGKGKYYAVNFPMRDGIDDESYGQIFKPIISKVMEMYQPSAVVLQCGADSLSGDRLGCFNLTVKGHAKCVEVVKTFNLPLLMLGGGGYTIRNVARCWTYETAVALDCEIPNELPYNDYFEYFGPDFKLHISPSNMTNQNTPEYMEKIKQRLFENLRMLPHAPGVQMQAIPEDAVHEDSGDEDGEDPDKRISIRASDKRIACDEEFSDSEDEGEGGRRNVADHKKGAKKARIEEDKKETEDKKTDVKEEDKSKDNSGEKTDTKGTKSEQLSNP
Experiment [5] can be described thus: Cell cycle arrest in human HCT116 cells assessed as accumulation at G2/M phase at 10 to 20 nM after 24 hrs by flow cytometric analysis. The format is functional, cell-based. Conditions: HCT-116. (Flow cytometry measures light scatter and fluorescence of single cells or particles in a stream.)
Experiment [6] can be described thus: Cytotoxicity against human HCT116 cells assessed as growth inhibition after 72 hrs by MTT assay. The format is functional, cell-based. The conditions noted are these: HCT-116, 72 h. Put shortly: as §1
In a further experiment the test system is SJSA-1. Nature of the experiment: Cytotoxicity against human SJSA1 cells assessed as growth inhibition after 72 hrs by MTT assay. Type of experiment: functional, cell-based. Conditions: SJSA-1, 72 h. Put shortly: as §1
A further experiment has as its system A549. Nature of the experiment: Cytotoxicity against human A549 cells assessed as growth inhibition after 72 hrs by MTT assay. The format is functional, cell-based. Conditions: A549, 72 h. Put shortly: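 A549 human lung adenocarcinoma cells were seeded at 2000–3000 cells/well and held 24 h at 37 °C in 5% CO2. They were then exposed to a range of compound concentrations for 72 h at 37 °C. MTT (5 mg/mL stock) was added for 3 h, the medium was removed, formazan was dissolved in DMSO, and absorbance was read at 550 nm.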

Experiment [7] is described as follows: Cytotoxicity against human MHCC97H cells assessed as growth inhibition after 72 hrs by MTT assay. Type of experiment: functional, cell-based. Put shortly: as §1
Experiment [8] is described as follows: Cytotoxicity against human MKN45 cells assessed as growth inhibition after 72 hrs by MTT assay. Conditions: MKN-45, 72 h. Type of experiment: functional, cell-based. Put shortly:
as §1

The term IC50 denotes the concentration needed to halve the response being measured.

The source made the active and inactive calls. The rule behind the calls is not given here.

Consider `COc1cc2c(c(OC)c1OC)-c1ccc(OC)c(=O)cc1[C@@H](NC(=O)c1cccc(C(=O)Nc3cc(-c4cccs4)ccc3N)c1)CC2`, for which the IC50 came out at 10 nM in experiment [1]; 19 nM in [2]; 20 nM in the experiment with HepG2; 119 nM in [3]; 4 nM in the experiment on SW-620; 1490 nM at Histone deacetylase 3. Further, the IC50 came to 1500 nM on Histone deacetylase 1; 5 nM in [4]; 190 nM at Histone deacetylase 2; 39 nM in experiment [6]; 27 nM with SJSA-1; 2790 nM with A549. The IC50 worked out at 339 nM in experiment [7] and 2 nM in experiment [8]. Also, the inhibition entry at Tubulin (Homo sapiens) is “Active”. In [5], the outcome was Active.
`COc1cc2c(c(OC)c1OC)-c1ccc(OC)c(=O)cc1[C@@H](NCc1ccc(C(=O)Nc3cc(-c4cccs4)ccc3N)cc1)CC2`: the IC50 at Histone deacetylase 3 turned out to be 1470 nM; on Histone deacetylase 1, 3320 nM; at Histone deacetylase 2, 270 nM; in the experiment with A549 it was 1040 nM.
Regarding `COc1cc2c(c(OC)c1OC)-c1ccc(OC)c(=O)cc1[C@@H](NC(=O)c1ccc(C(=O)Nc3cc(-c4cccs4)ccc3N)cc1)CC2`, the 50% inhibitory concentration (IC50) came to 1970 nM on Histone deacetylase 3, 2240 nM on Histone deacetylase 1, 380 nM on Histone deacetylase 2 and 740 nM with A549.
Regarding `COc1cc2c(c(OC)c1OC)-c1ccc(OC)c(=O)cc1[C@@H](NC(C)=O)CC2` [COLCHICINE], the half-inhibitory concentration (IC50) in [1] is 14 nM; in experiment [2], 21 nM; with HepG2 it was 27 nM; in experiment [3] it was 34 nM; in the experiment with SW-620, 5 nM; at Histone deacetylase 3, above 50100 nM. Also, the 50% inhibitory concentration (IC50) at Histone deacetylase 1 is above 50100 nM; in [4], 5 nM; on Histone deacetylase 2, above 50100 nM; in experiment [6], 40 nM; with SJSA-1 it was 8 nM; in the experiment with A549, 105 nM. The IC50 is 110 nM in [7] and 2 nM in experiment [8]. The outcome in experiment [5] was Active.
With `COc1cc2c(c(OC)c1OC)-c1ccc(OC)c(=O)cc1[C@@H](NC(=O)c1ccc(C(=O)Nc3ccccc3N)cc1)CC2`, the IC50 at Histone deacetylase 3 was 12100 nM; on Histone deacetylase 1 it was 15900 nM; at Histone deacetylase 2, 10400 nM; with A549, 1620 nM.
As for `COc1cc2c(c(OC)c1OC)-c1ccc(OC)c(=O)cc1[C@@H](NC(=O)c1cccc(C(=O)Nc3ccccc3N)c1)CC2`, the IC50 was found to be 10800 nM at Histone deacetylase 3, 9620 nM at Histone deacetylase 1, 4910 nM on Histone deacetylase 2 and 3430 nM with A549.
Turning to `COc1cc2c(c(OC)c1OC)-c1ccc(OC)c(=O)cc1[C@@H](NCc1ccc(C(=O)Nc3ccccc3N)cc1)CC2`, the IC50 in experiment [1] worked out at 5 nM; in experiment [2], 5 nM; in the experiment on HepG2 it was 14 nM; in experiment [3], 14 nM; in the experiment on SW-620, 2 nM; at Histone deacetylase 3, 11200 nM. In addition, the IC50 on Histone deacetylase 1 stood at 12500 nM; in [4] it was 2 nM; at Histone deacetylase 2, 6730 nM; in [6] it was 5 nM; in the experiment with SJSA-1, 9 nM; in the experiment on A549 it was 106 nM. The IC50 is 43 nM in experiment [7] and 2 nM in experiment [8]. The inhibition entry on Tubulin (Homo sapiens) is “Active”. For the same compound, in experiment [5], the result was Active.
Regarding `Nc1ccccc1NC(=O)c1ccc(CNc2nccc(-c3cccnc3)n2)cc1` [MOCETINOSTAT], the IC50 in [1] amounted to 823 nM; in experiment [2] it was 26800 nM; in the experiment on HepG2 it was 876 nM; in experiment [3], 1010 nM; in the experiment on SW-620, 419 nM; in experiment [4], 142 nM. In addition, the IC50 in [6] is 396 nM; with SJSA-1 it was 3620 nM; with A549 it was 2080 nM; in experiment [7], 4560 nM; in [8], 610 nM.
On to `COc1cc2c(c(OC)c1OC)-c1ccc(OC)c(=O)cc1[C@@H](NCc1cccc(C(=O)Nc3cc(-c4cccs4)ccc3N)c1)CC2`, for which the IC50 was 19700 nM at Histone deacetylase 3, 25500 nM on Histone deacetylase 1, 5410 nM at Histone deacetylase 2 and 393 nM in the experiment on A549.
Take `COc1cc2c(c(OC)c1OC)-c1ccc(OC)c(=O)cc1[C@@H](NCc1cccc(C(=O)Nc3ccccc3N)c1)CC2`: the inhibition result on Tubulin (Homo sapiens) is “Active”. Besides, the IC50 was above 34400 nM on Histone deacetylase 3, above 34400 nM on Histone deacetylase 1, above 34400 nM at Histone deacetylase 2 and 354 nM with A549.
